According to ChEMBL document CHEMBL1240442, “Design and synthesis of novel tricyclic benzoxazines as potent 5-HT(1A/B/D) receptor antagonists leading to the discovery of 6-{2-[4-(2-methyl-5-quinolinyl)-1-piperazinyl]ethyl}-4H-imidazo[5,1-c][1,4]benzoxazine-3-carboxamide (GSK588045)” (J Med Chem, 2010):

Experiments:
Format in all cases: ADME, organism-based
[1] = Clearance in Sprague-Dawley rat blood at 0.5 mg/kg, iv and 1 mg/kg, po; settings: whole blood
Method in brief: (§1)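 Male Sprague-Dawley rats given 0.5 mg free base/kg iv bolus and 1 mg/kg po. Blood compound levels measured by protein precipitation and HPLC-MS/MS.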

[2] = Half life in Sprague-Dawley rat at 0.5 mg/kg, iv and 1 mg/kg, po; settings: in vivo; method in brief: as §1
[3] = Oral bioavailability in Sprague-Dawley rat at 1 mg/kg; settings: in vivo; method in brief: as §1
[4] = Volume of distribution at steady state in Sprague-Dawley rat at 0.5 mg/kg, iv and 1 mg/kg, po; settings: in vivo, read-out: Vdss; method in brief: as §1
[5] = Ratio of drug level in brain to blood in Sprague-Dawley rat at 0.5 mg/kg, iv and 1 mg/kg, po after 1 hr; settings: brain/whole blood, read-out: BBR

Row | clearance [1] [mL/min/kg] | half-life [2] [h] | bioavailability [3] [%] | Vd [4] [L/kg] | Kp at 1 h [5] | SMILES
1 | 10 | 8.7 | 43 | 7.1 | 2.7 | CC(=O)c1ncn2c1COc1c(CCN3CCN(c4cccc5nc(C)ccc45)CC3)cccc1-2
2 | 10 | 4.4 | 45 | 2.9 | 1.1 | Cc1ccc2c(N3CCN(CCc4cccc5c4OCc4c(C(N)=O)ncn4-5)CC3)cccc2n1

More lines, now with the values behind:

Row | SMILES | clearance [1] [mL/min/kg] | half-life [2] [h] | bioavailability [3] [%] | Vd [4] [L/kg] | Kp at 1 h [5]
3 | Cc1ccc2c(N3CCN(CCc4cccc5c4OCc4c(C(=O)N6CCCC6)ncn4-5)CC3)cccc2n1 | 20 | 3.1 | 43 | 5 | 3.2
4 | CNC(=O)c1ncn2c1COc1c(CCN3CCN(c4cccc5nc(C)ccc45)CC3)cccc1-2 | 8 | 6.3 | 104 | 3.8 | 2.4
5 | Cc1ccc2c(N3CCN(CCc4cccc5c4OCc4nnc(C)n4-5)CC3)cccc2n1 | 12 | 1.8 | 51 | 1.6 | 0.5
6 | Cc1ccc2c(N3CCN(CCc4cccc5c4OCc4c(C(=O)N6CCOCC6)ncn4-5)CC3)cccc2n1 | 12 | 7.6 | 65 | 5.5 | 1.7
7 | Cc1ccc2c(N3CCN(CCc4cccc5c4OCc4c(C(=O)N(C)C)ncn4-5)CC3)cccc2n1 | 29 | 2.1 | 50 | 3.5 | 1.8
8 | Cc1ccc2c(N3CCN(CCc4cccc5c4OCc4c(C#N)ncn4-5)CC3)cccc2n1 | 10 | 5.1 | 48 | 3.9 | 1.6
